In ChEMBL document CHEMBL4014335, “Activation of Phenyl 4-(2-Oxo-3-alkylimidazolidin-1-yl)benzenesulfonates Prodrugs by CYP1A1 as New Antimitotics Targeting Breast Cancer Cells” (J Med Chem, 2017):
Calls of active or inactive are those of the source. The rule behind the calls is not given here.

What was measured:
MDA-MB-231 = assay: Antiproliferative activity against ER/PR/HER2 deficient human MDA-MB-231 cells after 72 hrs by SRB assay; assay type: functional, cell-based; details: MDA-MB-231, 72 h
Summary of the method: (§1)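 SRB antiproliferative assay (modified NCI protocol). Cells seeded per well (SK-BR-3, MDA-MB-231, T47D, HT-1080, HT-1080 CYP1A1 and empty-vector: 3.0 x 10^3; MDA-MB-468: 5.0 x 10^3; MCF7: 7.5 x 10^3), preincubated 24 h. DMSO-solubilized drug added at 0.75 to 1.0 x 10^5 nM, then 72 h. Fixed with cold 10% TCA, stained with 0.1% sulforhodamine B, absorbance read at 530-565 nm. At least two experiments, triplicate cultures.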

MDA-MB-468 [1] = assay: Antiproliferative activity against ER/PR/HER2 deficient human MDA-MB-468 cells after 72 hrs by SRB assay; assay type: functional, cell-based; details: MDA-MB-468, 72 h; summary of the method: as §1
T47D = assay: Antiproliferative activity against ER/PR/HER2 expressing human T47D cells after 72 hrs by SRB assay; assay type: functional, cell-based; summary of the method: as §1
SK-BR-3 = assay: Antiproliferative activity against ER/PR deficient and HER2 expressing human SKBR3 cells after 72 hrs by SRB assay; assay type: functional, cell-based; details: SK-BR-3, 72 h; summary of the method: as §1
MCF7 [2] = assay: Antiproliferative activity against human MCF7 cells after 72 hrs by SRB assay; assay type: functional, cell-based; details: MCF7, 72 h; summary of the method: as §1
[3] = Selectivity ratio of IC50 for ER/PR/HER2 deficient human MDA-MB-231 cells to IC50 for ER/PR/HER2 deficient human MDA-MB-468 cells; assay type: functional
Summary of the method: (§2)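 Ratio is IC50 in reference line over IC50 in sensitive line. […] Cells in DMEM with 5% calf serum at 37 °C. At least two experiments, triplicate cultures; assay accepted when relative SD < 10%.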

[4] = Selectivity ratio of IC50 for ER/PR/HER2 deficient human MDA-MB-231 cells to IC50 for ER/PR/HER2 expressing human T47D cells; assay type: functional; summary of the method: as §2
[5] = Selectivity ratio of IC50 for ER/PR/HER2 deficient human MDA-MB-231 cells to IC50 for ER/PR deficient and HER2 expressing human SKBR3 cells; assay type: functional; summary of the method: as §2
[6] = Selectivity ratio of IC50 for ER/PR/HER2 deficient human MDA-MB-231 cells to IC50 for human MCF7 cells; assay type: functional; summary of the method: as §2
Cytochrome P450 1A1 = target: T1, Cytochrome P450 1A1 (Homo sapiens, UniProt P04798); assay: Inhibition of human supersomes CYP1A1-mediated 7-ethoxyresorufin conversion to fluorescent resorufin preincubated with 7-ethoxyresorufin for 5 mins followed by addition of NADPH regenerating system measured for 15 mins by EROD assay; assay type: ADME
T1 sequence (P04798 whole entry): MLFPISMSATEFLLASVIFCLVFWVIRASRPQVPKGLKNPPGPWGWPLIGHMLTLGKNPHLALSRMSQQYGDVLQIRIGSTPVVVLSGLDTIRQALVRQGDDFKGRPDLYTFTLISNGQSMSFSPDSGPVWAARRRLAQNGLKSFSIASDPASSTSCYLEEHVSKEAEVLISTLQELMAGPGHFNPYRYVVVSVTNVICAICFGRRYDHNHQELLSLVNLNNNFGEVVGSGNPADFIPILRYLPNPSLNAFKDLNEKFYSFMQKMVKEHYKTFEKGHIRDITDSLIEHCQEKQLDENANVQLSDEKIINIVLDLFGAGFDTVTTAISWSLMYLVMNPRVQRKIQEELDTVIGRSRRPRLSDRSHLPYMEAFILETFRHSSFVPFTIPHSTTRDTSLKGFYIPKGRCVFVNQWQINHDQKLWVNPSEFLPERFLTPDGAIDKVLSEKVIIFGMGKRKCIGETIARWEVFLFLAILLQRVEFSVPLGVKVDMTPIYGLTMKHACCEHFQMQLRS
Summary of the method: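 EROD assay with human CYP1A1 supersomes containing reductase, in potassium phosphate buffer. Drug final 32–31 600 nM and 7-ethoxyresorufin 94–3 000 nM, with 0.35% DMSO, preincubated 5 min at 37 °C. Reaction started with NADPH-regenerating system and 0.15 pmol CYP1A1 in 150 µL. Initial velocity taken from 1–5 min; Vmax and Km from Lineweaver-Burk plot.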

HT-1080 [7] = assay: Antiproliferative activity against human wild type HT1080 cells after 72 hrs by SRB assay; assay type: functional, cell-based; details: HT-1080, 72 h; summary of the method: as §1
HT-1080 [8] = assay: Antiproliferative activity against human HT1080 cells transfected with pCMV6-AC empty plasmid after 72 hrs by SRB assay; assay type: functional, cell-based; details: HT-1080, 72 h; summary of the method: as §1
HT-1080 [9] = assay: Antiproliferative activity against human HT1080 cells transfected with CYP1A1 after 72 hrs by SRB assay; assay type: functional, cell-based; details: HT-1080, 72 h; summary of the method: as §1
HT-1080 [10] = assay: Selectivity ratio of IC50 for HT1080 cells transfected with pCMV6-AC empty plasmid to IC50 for human HT1080 cells transfected with CYP1A1; assay type: functional
Summary of the method: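 Ratio is IC50 (HT-1080 empty vector) over IC50 (HT-1080 CYP1A1). Both lines stably transfected (pCMV6-AC plasmids) and kept under G418 selection, seeded at 3.0 x 10^3 cells. IC50s from SRB antiproliferative assay.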

HT-1080 [11] = assay: Antitumor activity against human HT1080 cells implanted in chicken chorioallantoic membrane assessed as tumor growth inhibition at 1 ug/egg, iv administered on day 11 post implantation measured on day 17; assay type: functional
Summary of the method: (§3)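 Chick CAM tumor model using HT-1080 cells (wild-type or stably transfected with CYP1A1 or empty plasmid). Eggs incubated 10 d. On day 11, drug in DMSO (40 mM stock) was diluted in cremophor/EtOH/PBS (6.25/6.25/87.5), DMSO kept below 0.5%, and given iv in 100 µL to 10-12 eggs. Tumors excised on day 17 and wet-weighed. Two independent experiments (20-24 eggs); embryo deaths and toxicity recorded.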

HT-1080 [12] = assay: Antitumor activity against CYP1A1 transfected human HT1080 cells implanted in chicken chorioallantoic membrane assessed as tumor growth inhibition at 1 ug/egg, iv administered on day 11 post implantation measured on day 17; assay type: functional; summary of the method: as §3
HT-1080 [13] = assay: Antitumor activity against empty plasmid transfected human HT1080 cells implanted in chicken chorioallantoic membrane assessed as tumor growth inhibition at 1 ug/egg, iv administered on day 11 post implantation measured on day 17; assay type: functional; summary of the method: as §3
MCF7 [14] = assay: Cell cycle arrest in human MCF7 cells assessed as accumulation at S phase at 50 nM after 24 hrs by DAPI-staining based FACS analysis (reference value: 10.6%); assay type: functional
MDA-MB-468 [15] = assay: Cytotoxicity against human MDA-MB-468 cells after 72 hrs in presence of CYP1A1 inhibitor ketoconazole by SRB assay; assay type: functional, cell-based
Summary of the method: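 MDA-MB-468 cells (5.0 x 10^3/well) seeded and incubated 24 h. Drug freshly dissolved in DMSO, given at 0.75 to 1.0 x 10^5 nM, together with subtoxic CYP inhibitor, for 72 h. Cells fixed with cold 10% TCA and stained with 0.1% sulforhodamine B. Bound dye taken up in 10 mM Tris, absorbance read at 530-565 nm. At least two experiments, triplicate cultures.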

MDA-MB-468 [16] = assay: Cytotoxicity against human MDA-MB-468 cells after 72 hrs in presence of CYP1A1 inhibitor capsaicin by SRB assay; assay type: functional, cell-based
Summary of the method: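 MDA-MB-468 cells co-incubated for 72 h with drug plus a subtoxic concentration of a CYP inhibitor. Viability read by SRB assay: TCA fixation, sulforhodamine B staining, absorbance at 530-565 nm.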

| SMILES | IC50 (MDA-MB-231) | IC50 (MDA-MB-468 [1]) | IC50 (T47D) | IC50 (SK-BR-3) | IC50 (MCF7 [2]) | Ratio IC50 [3] | Ratio IC50 [4] | Ratio IC50 [5] | Ratio IC50 [6] | IC50 (HT-1080 [7]) | IC50 (HT-1080 [8]) | IC50 (HT-1080 [9]) | Ratio IC50 (HT-1080 [10]) | TGI (HT-1080 [11]) | TGI (HT-1080 [12]) | TGI (HT-1080 [13]) | other results |
| --- | --- | --- | --- | --- | --- | --- | --- | --- | --- | --- | --- | --- | --- | --- | --- | --- | --- |
| COc1cc(OS(=O)(=O)c2ccc(N3CCNC3=O)cc2)cc(OC)c1OC | 6.4 nM | 4.6 nM | 6.2 nM | 3.1 nM | 3.1 nM | 1.4 | 1 | 2.1 | 2.1 | 3.6 nM | 3.3 nM | 1.7 nM | 1.9 | 51% | 32% | 21% | Ki (Cytochrome P450 1A1): Not Active |
| CCCCN1CCN(c2ccc(S(=O)(=O)Oc3cc(OC)c(OC)c(OC)c3)cc2)C1=O | 6000 nM | 10 nM | 20 nM | 2 nM | 5.5 nM | 590 | 300 | 3000 | 1100 | 5500 nM | 47000 nM | 13 nM | 3600 | 15% | 49% | inactive | Ki (Cytochrome P450 1A1; read-out: Ki): 540 nM; Activity (MCF7 [14]): 1.8%; Activity (MDA-MB-468 [15]): inactive; Activity (MDA-MB-468 [16]): inactive |
